Compound activity deposited in PubChem BioAssay by several laboratories.
This is a sample that favours compounds with a hit; in the whole collection about 3.2% have one here.
DSG3 Ab inh = inhibitors of pemphigus antibody binding to DSG3, primary screen, biochemical, bead-based, flow cytometry, scFv-GFP | Desmoglein-3 (Homo sapiens), P32926 | DSG3-coupled beads, scFv-anti-DSG3-GFP binding; hits give low values | binding (percent of control), % at 10 µM | hit rate 0.48% among 310,000;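 active = binding more than 3 SD below its plate's average and above zero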;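 note: hits lower antibody fragment binding to DSG3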
UBC13 inh = UBC13 polyubiquitin chain formation inhibitors, primary screen, biochemical, TR-FRET, uHTS; Ubiquitin-conjugating enzyme E2 N (Homo sapiens), P61088; inhibition, % at 20 µM; hit rate 0.47% among 330,000; AID 485273, 2010; in the data active = inhibition above about 45%, passing the limit was not always enough
Target sequence (P61088 whole entry, looked up): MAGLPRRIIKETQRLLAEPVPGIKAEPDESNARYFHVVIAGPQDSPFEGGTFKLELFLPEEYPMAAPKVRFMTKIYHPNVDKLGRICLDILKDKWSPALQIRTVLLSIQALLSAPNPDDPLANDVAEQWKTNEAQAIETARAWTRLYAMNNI
MEKK2wt PB1 HTS = modulators of MEK5 binding to wildtype MEKK2, primary screen, biochemical, multiplex bead flow cytometry, Alexa488-MEK5 | Mitogen-activated protein kinase kinase kinase 2 (Homo sapiens), Q9Y2U5 | hit rate 1.1% among 290,000 | Alexa488-MEK5 binding to MEKK2 WT; actives lie on both sides | binding response (% of control), % at 10 µM; in the data active = binding response below about 67% or above about 130%
MEKK2 mut-MEK5 = MEK5 binding signal on mutant MEKK2 PB1, primary screen, biochemical, multiplex bead flow cytometry, Alexa488-MEK5; hit rate 0.35% among 290,000; percent response, % at 10 µM; Alexa488-MEK5 binding to MEKK2 mutant; in the data active = percent response above about 24%, passing the limit was not always enough
MEKK3 PB1 HTS = modulators of MEKK3-MEK5 PB1 binding, primary screen, biochemical, wildtype MEKK3, multiplex bead flow cytometry, Alexa488-MEK5; Mitogen-activated protein kinase kinase kinase 3 (Homo sapiens), Q99759; bead-based flow cytometry, Alexa488-MEK5 binding to MEKK3; actives lie on both sides; 0 = blocked by unlabeled MEK5, 100 = vehicle; binding response (% of control), % at 10 µM; hit rate 1.4% among 290,000; AID 1529, 2009;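 active = binding response more than 3 SD above or below the average of its plate-row segment, actives on both sides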;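 note: Alexa488 bead fluorescence after subtracting the streptavidin-only scavenger bead signal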
Apaf1 inhib = inhibitors of human Apaf-1 apoptosome, primary screen, biochemical, DEVD-Rh110 fluorescence, uHTS; inhibition, % at 20 µM; hit rate 0.71% among 330,000; reconstituted apoptosome caspase-3 activity; AID 489030, 2010; active = inhibition of at least 40% at 20 µM
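detection = Rh110 fluorescence intensity | test system = biochemical Apaf-1 apoptosome reconstitution | also added = cytochrome c and DEVD-Rh110 substrate | schedule = 30 min plus 50 min, RT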
MEKK2wt confirm = modulators of MEK5 binding to wildtype MEKK2, confirmation, biochemical, single concentration, multiplex bead flow cytometry; shares compounds with MEKK3 PB1 HTS; Alexa488-MEK5 binding to MEKK2 WT; actives lie on both sides; binding response (% of control), % at 10 µM; hit rate 2.4% among 5,900; AID 1892, 2009; in the data active = binding response below about 16% or above about 210%; inactive = in between
MEKK2mut confirm = mutant MEKK2 PB1-MEK5 binding signal retest – biochemical, single concentration, multiplex bead flow cytometry, confirmation. shares compounds with MEKK3 PB1 HTS. AID 1893, 2009. Alexa488-MEK5 binding to MEKK2 mutant. percent response, % at 10 µM. hit rate 2% among 5,900; in the data active = percent response mostly above about 71%, no sharp cut-off; inactive = mostly below about 38%;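 note: higher means compound restores mutant binding toward wildtype level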
MEKK3-MEK5 inh = MEKK3 wild-type PB1 binding to MEK5, inhibitors, confirmation, biochemical, bead multiplex flow cytometry, single concentration, wildtype. shares compounds with MEKK3 PB1 HTS. Alexa488-MEK5 binding to MEKK3; hits give low values. binding response (% of control), % at 10 µM. hit rate 1.8% among 5,900;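 active = binding response below 72% of control, or above a set upper limit, though filed actives all read lower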;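 note: lower values mean stronger disruption of MEK5 binding to MEKK3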
Casp3 UBC13 ctr = CASP3 inhibitor validation, counterassay for project on UBE2N polyubiquitination blockers, biochemical, one dose. shares compounds with UBC13 inh. Recombinant caspase-3, Caspase-Glo 3/7 luminescence, 60 min. inhibition, % at 20 µM. hit rate 4% among 1,400. AID 488856, 2010;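 active = mean inhibition across replicates above about 26%, limit read from the data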
Target sequence (P42574 whole entry, looked up): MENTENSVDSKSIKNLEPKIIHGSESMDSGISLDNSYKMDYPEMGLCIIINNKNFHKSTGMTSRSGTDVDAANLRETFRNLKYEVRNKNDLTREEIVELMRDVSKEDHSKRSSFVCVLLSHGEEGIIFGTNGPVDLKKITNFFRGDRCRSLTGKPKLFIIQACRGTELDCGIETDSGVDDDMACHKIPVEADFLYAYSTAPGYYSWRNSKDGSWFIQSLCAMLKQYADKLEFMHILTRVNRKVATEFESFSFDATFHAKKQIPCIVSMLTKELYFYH
UBC13 conf = UBC13 polyubiquitination inhibitors, single-point retest, confirmation, biochemical, TR-FRET, single concentration. shares compounds with UBC13 inh. inhibition, % at 10 µM. hit rate 68% among 1,400. AID 488859, 2010; in the data active = inhibition above about 45%
A number is an active result; - = inactive; . = no result shown; [ ] = another dose, or the depositor's remark.

SMILES	DSG3 Ab inh	UBC13 inh	MEKK2wt PB1 HTS	MEKK2 mut-MEK5	MEKK3 PB1 HTS	Apaf1 inhib	MEKK2wt confirm	MEKK2mut confirm	MEKK3-MEK5 inh	Casp3 UBC13 ctr	UBC13 conf
CCc1ccc(Nc2n[n+](-c3ccccc3)c(-c3cc(OC)c(OC)cc3Br)s2)cc1	-	52	194	77	-	-	225	75	-	-	-
Cc1ccc(S(=O)(=O)N2[C@@H](c3ccc(C(C)C)cc3)C(C(=O)O)=C[C@H]2C(C)(C)C)cc1	-	-	.	.	.	-	.	.	.	.	.
CCOc1cc(C2C(C#N)=C(N)Oc3n[nH]c(-c4ccccc4)c32)ccc1O (stereo unspecified)	-	83	-	-	125	-	-	-	-	-	100
O=C(CCCCn1c(=O)[nH]c2ccccc2c1=O)NC1CCN(Cc2ccccc2)CC1	-	-	-	-	-	-	.	.	.	.	.
CCc1ccc(Nc2n[n+](-c3ccccc3)c(/C=C/c3ccccc3)s2)cc1	.	70	189	25	-	-	-	-	-	-	-
CCCCN(C(=O)C1CCCC1)c1c(N)n(CCC)c(=O)[nH]c1=O	-	-	.	.	.	-	.	.	.	.	.
CN1CCc2c(sc3c2C(=O)NC(c2cn(Cc4ccccc4)c4ccccc24)N3)C1 (stereo unspecified)	-	51	182	66	-	-	240	107	-	-	64
C#CCOCCOCCOCCNc1nc(N2CCN(C(=O)[C@H]([C@@H](C)CC)n3cc(CCCCN)nn3)CC2)nc(N2CCN(C(=O)[C@H](CCCCN)n3cc(CCC(=O)O)nn3)CC2)n1	-	-	.	.	.	-	.	.	.	.	.
COc1cccc(/C=N\NC(=O)Cn2nnc3ccccc32)c1O	-	-	-	-	-	-	.	.	.	.	.
CC(=O)c1c(C)[nH]c(C(=O)Nc2ccc(Cl)c(S(=O)(=O)N3CCOCC3)c2)c1C	-	-	-	-	-	-	.	.	.	.	.
CN(C)CCn1cnc2c(c1=N)C(c1ccccc1)c1ccc3ccccc3c1O2 (stereo unspecified)	-	48	142	-	-	-	-	-	-	-	56
C/C=C(\C)C(=O)NCCN1C2=NC[C@@H](C)N2C[C@H]1Cc1ccc(O)cc1	-	-	-	-	-	-	.	.	.	.	.
CC(C)CNC(=O)COC(=O)c1ccc2c(c1)C(=O)N(Cc1ccco1)C2=O	-	-	-	-	-	-	.	.	.	.	.
O=S(=O)(NNc1ccc(F)cc1F)c1cccc(Cl)c1	.	-	-	-	-	-	.	.	.	.	.
Cc1oc(-c2ccccc2Cl)nc1CS(=O)CC(=O)NCc1ccc(Cl)cc1 (stereo unspecified)	-	-	-	-	-	-	.	.	.	.	.
CCn1c(SCC(=O)c2c(N)n(C3CC3)c(=O)[nH]c2=O)nc2cc(S(N)(=O)=O)ccc21	-	-	.	.	.	-	.	.	.	.	.
NC1=NC[C@H](Cc2ccc(O)cc2)N1CCc1cccc2ccccc12	-	61	152	50	-	-	-	-	-	-	50
Cc1nc(Nc2cnc(/C=C/c3cc(C(=O)Nc4cccc(C(F)(F)F)c4)ccc3C)cn2)cc(N2CCNCC2)n1	.	88	-	-	47[inhibitor]	75	-	-	43	-	116
COc1ccc(OC)c(NC(=O)/C=C/c2ccc(S(=O)(=O)N3CCOCC3)cc2)c1	-	-	.	.	.	-	.	.	.	.	.
NC1=NC[C@H](Cc2ccccc2)N1CCCCC1CCCCC1	-	86	151	-	-	67	-	-	-	-	80
CC[n+]1c(/C=C/N(C)c2ccccc2)n(-c2ccccc2)c2ccc(-c3nc4ccccc4s3)cc21	-	84	328	140	-	82	262	117	-	-	98
C=CCn1c(C)cc(C(=O)COC(=O)CCc2cc(OC)c(OC)c(OC)c2)c1C	-	-	.	.	.	-	.	.	.	.	.
Cc1ccc(-c2nn(-c3ccccc3)cc2CSC(=N)N)cc1	-	45	205	52	-	-	-	-	-	-	48
CC1(C)CC(=O)c2c(O)cc(OCc3ccc(Br)cc3)cc2O1	-	-	-	-	-	-	.	.	.	.	.
O=[N+]([O-])c1ccc2oc(C(O)c3cccc(Cl)c3)cc2c1 (stereo unspecified)	-	-	-	-	-	-	.	.	.	.	.
SMILES	DSG3 Ab inh	UBC13 inh	MEKK2wt PB1 HTS	MEKK2 mut-MEK5	MEKK3 PB1 HTS	Apaf1 inhib	MEKK2wt confirm	MEKK2mut confirm	MEKK3-MEK5 inh	Casp3 UBC13 ctr	UBC13 conf
CCN1CCN(Cc2ccc(NC(=O)c3cc(NC(=O)c4cnn(-c5ccccc5)c4N)cc(OC)c3)cc2C(F)(F)F)CC1	-	79	151	53	-	-	214	-	-	-	50
CCN1CCN(Cc2ccc(NC(=O)c3cc(NC(=O)c4cc(C)on4)cc(OC)c3)cc2C(F)(F)F)CC1	-	52	193	30	-	-	-	-	-	-	-
CCOC(=O)Cn1ccc2cc(S(=O)(=O)N3CCCC3)ccc21	-	.	.	.	.	.	.	.	.	.	.
COc1cccc(C(=O)NN2CC(O)=C(c3nc4ccccc4s3)C2=N)c1	-	-	-	-	-	-	.	.	.	.	.
CCN(CC)CCOC(=O)c1ccc(N/C=C(/C#N)c2nc(-c3ccc(OC)cc3)cs2)cc1	.	96	-	-	22[inhibitor]	-	212	-	-	-	130
COc1ccc(C)cc1Nc1n[n+](-c2ccccc2)c(-c2ccc(OC)c(OC)c2OC)s1	-	48	149	-	-	-	-	-	-	-	-
